Results taken from ChEMBL document CHEMBL5344453, “Selective Recognition of c-KIT 1 G-Quadruplex by Structural Tuning of Heteroaromatic Scaffolds and Side Chains” (ACS Med Chem Lett, 2024).
pIC50, pKd: −log10 of the molar value.

Key:
Quadruplex DNA [1] = assay: Binding affinity to G-quadruplex c-KIT1 5-FAM-GGGAGGGCGCTGGGAGGAGGG-TAMRA-3 (unknown origin) assessed as dissociation constant by fluorescence spectroscopy assay; format: nucleic-acid assay
K562 [2] = assay: Induction of apoptosis in human K562 cells assessed as cell death at 3 uM incubated for 24 hrs by FITC-Annexin V and PI based flow cytometry relative to control; format: functional
How it was run: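 K562 cells after ligand treatment dual-stained with annexin V and propidium iodide. Apoptotic cell populations (early and late) scored by flow cytometry dot plot analysis.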

Quadruplex DNA [3] = assay: Stabilization of G-quadruplex c-KIT2 5-FAM-GGGCGGGCGCGAGGGAGGGG-TAMRA-3 (unknown origin) assessed as change in melting temperature at 10 uM incubated for 1 hr in dark condition by FRET-based melting assay; format: nucleic-acid assay
How it was run: (§1)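 FRET melting of dual-fluorophore (FAM/TAMRA) tagged G-quadruplex (200 nM) in 60 mM potassium cacodylate, pH 7.4. The screen used 1 μM ligand; dose series used 1, 3, 5, 7 and 10 μM. ΔTm was taken against the Tm of the same oligonucleotide without ligand.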

K562 [4] = assay: Induction of apoptosis in human K562 cells assessed as apoptosis incubated for 24 hrs by FITC-Annexin V and PI based flow cytometry; format: functional, cell-based
How it was run: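 K562 cells were treated with ligand (3 and 6 μM or 5.5 and 11 μM) and dual-stained with annexin V and PI. Early and late apoptotic populations were quantified by flow cytometry dot plot analysis.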

Quadruplex DNA [5] = assay: Stabilization of G-quadruplex VEGF 5-FAM-CGGGGCGGGCCGGGGGCGGGGT-TAMRA-3 (unknown origin) assessed as change in melting temperature at 1 uM incubated for 1 hr in dark condition by FRET-based melting assay; format: nucleic-acid assay
How it was run: (§2)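 FRET melting of dual-fluorophore-tagged oligonucleotides (200 nM) in 60 mM potassium cacodylate buffer, pH 7.4, with ligand at 1 μM; ΔTm taken against the ligand-free oligonucleotide Tm as control.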

MCF7 = assay: Cytotoxicity against human MCF7 cells assessed as cell viability measured after 24 hrs by XTT formazan assay; format: functional, cell-based; conditions: MCF7, 24 h
K562 [6] = assay: Attenuation of proto-oncogene expression in human c-KIT-positive K562 cells assessed as reduction in c-MYC oncogene expression at 3 uM measured after 24 hrs by qRT-PCR analysis relative to control; format: functional
How it was run: (§3)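 K562 cells treated 24 h at two doses per ligand (3 and 6 μM, 5.5 and 11 μM; positive control 2 and 4 μM). c-KIT, c-MYC and BCL-2 mRNA measured by qRT-PCR and normalized to housekeeping gene 18s, relative to untreated control.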

Quadruplex DNA [7] = assay: Binding affinity to G-quadruplex c-KIT1 5-FAM-GGGAGGGCGCTGGGAGGAGGG-TAMRA-3 (unknown origin) assessed as dissociation constant by isothermal titration calorimetry (ITC) assay; format: nucleic-acid assay
How it was run: (§4)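 ITC of ligand binding to folded G4 in 100 mM Tris-KCl buffer, pH 7.4. Kd and stoichiometry were obtained from the isothermal heat curve and binding isotherm.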

Quadruplex DNA [8] = assay: Stabilization of calf thymus […] ds DNA 5-FAM-CAATCGGATCGAATTCGATCCGATTG-TAMRA-3 assessed as change in melting temperature at 1 uM incubated for 1 hr in dark condition by FRET-based melting assay; format: nucleic-acid assay; conditions: Bos taurus; how it was run: as §2
Quadruplex DNA [9] = assay: Binding affinity to G-quadruplex c-KIT 2 5-FAM-GGGCGGGCGCGAGGGAGGGG-TAMRA-3 (unknown origin) assessed as dissociation constant by fluorescence spectroscopy assay; format: nucleic-acid assay
How it was run: (§5)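 Fluorimetric titration of ligand held at 1.0 μM with increasing concentrations of G4 or dsDNA until saturation. Change in ligand fluorescence intensity was fitted for Kd. Run in 100 mM Tris-KCl buffer, pH 7.4.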

K562 [10] = assay: Cytotoxicity against human c-KIT-positive K562 cells assessed as cell viability measured after 24 hrs by XTT formazan assay; format: functional, cell-based; conditions: K562, 24 h
K562 [11] = assay: Induction of cell cycle arrest in human K562 cells assessed as accumulation at G0/G1 phase at 6 uM incubated for 24 hrs by propidium iodide based assay; format: functional
How it was run: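 K562 cells were treated with ligand (3 and 6 μM or 5.5 and 11 μM) and stained with propidium iodide. The fraction of cells in each cell-cycle phase was determined by flow cytometry.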

K562 [12] = assay: Attenuation of proto-oncogene expression in human c-KIT-positive K562 cells assessed as reduction in c-KIT oncogene expression at 3 uM measured after 24 hrs by qRT-PCR analysis relative to control; format: functional; how it was run: as §3
Quadruplex DNA [13] = assay: Stabilization of G-quadruplex BCL2 5-FAM-AGGGGCGGGCGCGGGAGGAAGGGGGCGGGAGCGGGGCTG-TAMRA-3 (unknown origin) assessed as change in melting temperature at 1 uM incubated for 1 hr in dark condition by FRET-based melting assay; format: nucleic-acid assay; how it was run: as §2
[14] = Reduction of c-MYC oncogene expression in human K562 cells transfected with c-MYC plasmid construct assessed as reduction in luciferase expression at 6 uM measured after 36 hrs by luciferase reporter assay; format: functional
How it was run: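 Promoter luciferase reporter: K562 cells transfected with a c-MYC promoter G4-containing luciferase-expressing plasmid, then ligand-treated at two doses each (3 and 6 μM, or 5.5 and 11 μM); read-out as relative luciferase expression, reported as percent reduction.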

Quadruplex DNA [15] = assay: Stabilization of G-quadruplex c-KIT1 5-FAM-GGGAGGGCGCTGGGAGGAGGG-TAMRA-3 (unknown origin) assessed as change in melting temperature at 1 uM incubated for 1 hr in dark condition by FRET-based melting assay; format: nucleic-acid assay; how it was run: as §2
Quadruplex DNA [16] = assay: Stabilization of G-quadruplex c-KIT1 5-FAM-GGGAGGGCGCTGGGAGGAGGG-TAMRA-3 (unknown origin) assessed as change in melting temperature at 7 uM incubated for 1 hr in dark condition by FRET-based melting assay; format: nucleic-acid assay; how it was run: as §1
Quadruplex DNA [17] = assay: Binding affinity to excessive G-quadruplex VEGF 5-FAM-CGGGGCGGGCCGGGGGCGGGGT-TAMRA-3 (unknown origin) assessed as fold increase in fluorescence intensity at 1 uM incubated for 1 hr in dark condition by fluorescence spectroscopy assay; format: nucleic-acid assay
How it was run: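 Fluorimetric titration in 100 mM Tris-KCl buffer, pH 7.4. Ligand fixed at 1.0 μM and titrated with increasing concentrations of each G-quadruplex until fluorescence saturation. The fold increase in ligand fluorescence intensity was read, and Kd was derived from the titration plot.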

Quadruplex DNA [18] = assay: Binding affinity to G-quadruplex h-TELO 5-FAM-TTGGGTTAGGGTTAGGGTTAGGGA-TAMRA-3 (unknown origin) assessed as dissociation constant by measuring thermogram by isothermal titration calorimetry (ITC) assay; format: nucleic-acid assay; how it was run: as §4
Calf thymus DNA = assay: Binding affinity to calf thymus ds DNA assessed as dissociation constant by fluorescence spectroscopy assay; format: nucleic-acid assay, Bos taurus; how it was run: as §5
Quadruplex DNA [19] = assay: Stabilization of G-quadruplex h-TELO 5-FAM-TTGGGTTAGGGTTAGGGTTAGGGA-TAMRA-3 (unknown origin) assessed as change in melting temperature at 10 uM incubated for 1 hr in dark condition by FRET-based melting assay; format: nucleic-acid assay; how it was run: as §1
Quadruplex DNA [20] = assay: Binding affinity to G-quadruplex c-KIT1 5-FAM-GGGAGGGCGCTGGGAGGAGGG-TAMRA-3 (unknown origin) assessed as increase in melting temperature by CD spectra analysis; format: nucleic-acid assay

With `CN(C)CCCNC(=O)c1ccc(-n2cc(-c3ccc4[nH]c5ccccc5c4c3)nn2)cc1` as the compound, how does the pKd (Quadruplex DNA [1]) read?
Its pKd is 5.85.

What about the Activity (K562 [2]) of the same compound?
Its Activity is 35%.

And the ΔTm (Quadruplex DNA [3])?
The ΔTm was 18.1 °C.

What about the Activity (K562 [4]) of the same compound?
The Activity was “Dose-Dependent Effect”.

What about the ΔTm (Quadruplex DNA [5]) of the same compound?
The ΔTm was 3.5 °C.

And the pIC50 (MCF7)?
The pIC50 was 4.70.

And the inhibition at 3 µM (K562 [6])?
The inhibition at 3 µM was 15%.

And the pKd (Quadruplex DNA [7])?
The pKd was 5.80.

And the ΔTm (Quadruplex DNA [8])?
Its ΔTm is 0.7 °C.

And the pKd (Quadruplex DNA [9])?
Its pKd is 5.55.

And the pIC50 (K562 [10])?
Its pIC50 is 5.21.

And the Activity (K562 [11])?
Its Activity is 79.7%.

What about the inhibition at 3 µM (K562 [12]) of the same compound?
The inhibition at 3 µM was 28%.

What about the ΔTm (Quadruplex DNA [13]) of the same compound?
The ΔTm was 2.2 °C.

What about the inhibition at 6 µM [14] of the same compound?
Its inhibition at 6 µM is 12.3%.

What about the ΔTm (Quadruplex DNA [15]) of the same compound?
Its ΔTm is 20.1 °C.

And the ΔTm (Quadruplex DNA [16])?
Its ΔTm is 26.5 °C.

And the fold change (FC) (Quadruplex DNA [17])?
The fold change (FC) was 2.1.

What about the pKd (Quadruplex DNA [18]) of the same compound?
The pKd was 4.76.

And the pKd (Calf thymus DNA)?
Its pKd is 5.40.

What about the ΔTm (Quadruplex DNA [19]) of the same compound?
Its ΔTm is 20.3 °C.

And the ΔTm (Quadruplex DNA [20])?
Its ΔTm is 16 °C.
